ChEMBL document CHEMBL3580549, “Lignan Glycosides from the Twigs of Chaenomeles sinensis and Their Biological Activities” (J Nat Prod, 2015)

Key:
[1] = Cytotoxicity against mouse BV2 cells assessed as cell viability at 20 uM by MTT assay relative to control; format: cell-based, BV-2; conditions: read-out: Activity
C6 = experiment: Neuroprotective activity in rat C6 cells assessed as stimulation of NGF release at 20 uM after 24 hrs by ELISA relative to control; format: functional
Procedure, shortened: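 C6 rat glioma cells were treated with each compound at 20 μM, and NGF secreted into the medium was measured. Stimulation is given as percent of control, and 6-shogaol was the positive control.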

[2] = Antiinflammatory activity against LPS-stimulated mouse BV2 cells assessed as inhibition of nitric oxide production preincubated for 30 mins followed by LPS stimulation measured after 24 hrs by Griess assay; format: functional, cell-based; conditions: BV-2
Procedure, shortened: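 Murine BV2 microglial cells were activated with lipopolysaccharide. NO released into the culture medium was measured, and IC50 was derived from the inhibition of NO production. L-NMMA was the positive control.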

A549 = experiment: Cytotoxicity against human A549 cells by SRB assay; format: functional, cell-based
HCT-15 = experiment: Cytotoxicity against human HCT15 cells by SRB assay; format: functional, cell-based
SK-MEL-2 = experiment: Cytotoxicity against human SK-MEL-2 cells by SRB assay; format: functional, cell-based
SK-OV-3 = experiment: Cytotoxicity against human SKOV3 cells by SRB assay; format: functional, cell-based

IC50 [2] | SMILES | viability at 20 µM [1] | Activity (C6) | IC50 (A549) | IC50 (HCT-15) | IC50 (SK-MEL-2) | IC50 (SK-OV-3)
199 µM | COc1cc(C[C@@H]2CO[C@@H](c3cc(OC)c(O)c(OC)c3)[C@@H]2CO[C@@H]2O[C@@H](C)[C@H](O)[C@@H](O)[C@H]2O)cc(OC)c1O | 97.1% |  | > 10 µM | > 10 µM | > 10 µM | > 10 µM
40.2 µM | COc1cc([C@H]2c3cc(O)c(OC)cc3C[C@@H](CO)[C@@H]2CO[C@@H]2O[C@@H](C)[C@H](O)[C@@H](O)[C@H]2O)ccc1O [AVICULIN] | 96.1% | 123.06% | > 10 µM | > 10 µM | > 10 µM | > 10 µM
21.3 µM | COc1cc(C[C@H](CO)[C@@H](CO[C@@H]2O[C@@H](C)[C@H](O)[C@@H](O)[C@H]2O)Cc2cc(OC)c(O)c(OC)c2)cc(OC)c1O | 104% | 167.61% | > 10 µM | > 10 µM | > 10 µM | > 10 µM
37.7 µM | COc1cc([C@H]2c3c(cc(OC)c(O)c3OC)C[C@@H](CO)[C@@H]2CO[C@@H]2O[C@H](CO)[C@@H](O)[C@H](O)[C@H]2O)cc(OC)c1O | 99.7% |  | > 10 µM | > 10 µM | > 10 µM | > 10 µM
24.8 µM | CNC(=N)NCCC[C@H](N)C(=O)O [TILARGININE] | 106% |  |  |  |  | 
29.8 µM | COc1cc(C[C@H]2CO[C@@H](c3cc(OC)c(O)c(OC)c3)[C@H]2CO[C@@H]2O[C@@H](C)[C@H](O)[C@@H](O)[C@H]2O)cc(OC)c1O | 113% | 124.67% | > 10 µM | > 10 µM | > 10 µM | > 10 µM

Continued, compound first:

SMILES | IC50 [2] | viability at 20 µM [1] | Activity (C6) | IC50 (A549) | IC50 (HCT-15) | IC50 (SK-MEL-2) | IC50 (SK-OV-3)
COc1cc(C[C@@H]2CO[C@@H](c3ccc(O)c(OC)c3)[C@@H]2CO[C@@H]2O[C@@H](C)[C@H](O)[C@@H](O)[C@H]2O)ccc1O | 180 µM | 102% | 144.31% | > 10 µM | > 10 µM | > 10 µM | > 10 µM
COc1cc([C@H]2Oc3c(OC)cc(CCCO)cc3[C@@H]2CO[C@@H]2O[C@@H](C)[C@H](O)[C@@H](O)[C@H]2O)ccc1O |  | 97.4% | 102.88% | > 10 µM | > 10 µM | > 10 µM | > 10 µM
COc1cc([C@@H]2Oc3c(OC)cc(CCCO)cc3[C@H]2CO[C@@H]2O[C@@H](C)[C@H](O)[C@@H](O)[C@H]2O)cc(OC)c1O |  | 104% | 106.85% | > 10 µM | > 10 µM | > 10 µM | > 10 µM
COc1cc([C@H]2Oc3c(OC)cc(CCCO)cc3[C@@H]2CO[C@@H]2O[C@@H](C)[C@H](O)[C@@H](O)[C@H]2O)cc(OC)c1O |  | 98.2% | 151.74% | > 10 µM | > 10 µM | > 10 µM | > 10 µM
CCCCC/C=C/C(=O)CCc1ccc(O)c(OC)c1 [SHOGAOL] |  |  | 141.75% |  |  |  | 
COc1cc([C@H]2Oc3c(OC)cc(CCCO)cc3[C@@H]2CO[C@@H]2O[C@H](CO)[C@@H](O)[C@H](O)[C@H]2O)ccc1O |  | 97.2% | 140.04% | > 10 µM | > 10 µM | > 10 µM | > 10 µM
COc1cc([C@H]2c3c(cc(OC)c(O)c3OC)C[C@@H](CO)[C@@H]2CO[C@@H]2O[C@@H](C)[C@H](O)[C@@H](O)[C@H]2O)cc(OC)c1O | 31.9 µM | 99.1% |  | > 10 µM | > 10 µM | > 10 µM | > 10 µM
